How the values were obtained:
Type in all cases: functional, cell-based
A-431 = experiment: In vitro cytotoxicity of compound against human A431 (epidermoid) cancer cell line after 72 hr of drug exposure; conditions: A-431, 72 h
How it was run: (§1)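 Cytotoxicity was measured as an IC50 on a panel of human cancer lines: A431 (epidermoid), A549 (non-small-cell lung), MCF7 (breast) and MCF7-MDR (breast). The parent, unmodified taxoids were tested on the same lines.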

NCI/ADR-RES = experiment: In vitro cytotoxicity of compound against human MCF-7-MDR (breast) cancer cell line after 72 hr of drug exposure; how it was run: as §1
A549 = experiment: In vitro cytotoxicity of compound against human A549 (non small cell lung) cancer cell line after 72 hr of drug exposure; conditions: A549, 72 h; how it was run: as §1

CCC(=O)O[C@H]1C(=O)[C@@]2(C)[C@H]([C@H](OC(=O)c3ccccc3)[C@]3(O)C[C@H](OC(=O)[C@H](O)[C@H](C=C(C)C)NC(=O)OC(C)(C)C)C(C)=C1C3(C)C)[C@]1(OC(C)=O)CO[C@@H]1C[C@@H]2O
IC50 (A-431): 0.09 nM
IC50 (NCI/ADR-RES): 2.2 nM
IC50 (A549): 0.1 nM

CSSCCC(=O)O[C@H]1C(=O)[C@@]2(C)[C@H]([C@H](OC(=O)c3ccccc3)[C@]3(O)C[C@H](OC(=O)[C@H](O)[C@H](C=C(C)C)NC(=O)OC(C)(C)C)C(C)=C1C3(C)C)[C@]1(OC(C)=O)CO[C@@H]1C[C@@H]2O
IC50 (A-431): 0.5 nM
IC50 (A549): 0.8 nM

CSSCCC(=O)O[C@H]1C[C@H]2OC[C@@]2(OC(C)=O)[C@H]2[C@H](OC(=O)c3ccccc3)[C@]3(O)C[C@H](OC(=O)[C@H](O)[C@H](C=C(C)C)NC(=O)OC(C)(C)C)C(C)=C([C@@H](OC(=O)N4CCOCC4)C(=O)[C@]12C)C3(C)C
IC50 (A-431): > 3 nM

CCC(=O)O[C@H]1C(=O)[C@]2(C)[C@@H](OC(=O)CCSSC)C[C@H]3OC[C@@]3(OC(C)=O)[C@H]2[C@H](OC(=O)c2ccccc2)[C@]2(O)C[C@H](OC(=O)[C@H](O)[C@H](C=C(C)C)NC(=O)OC(C)(C)C)C(C)=C1C2(C)C
IC50 (A-431): 2 nM

CCC(=O)O[C@H]1C(=O)[C@@]2(C)[C@H]([C@H](OC(=O)c3ccccc3)[C@]3(O)C[C@H](OC(=O)[C@H](OC(=O)CCSSC)[C@H](C=C(C)C)NC(=O)OC(C)(C)C)C(C)=C1C3(C)C)[C@]1(OC(C)=O)CO[C@@H]1C[C@@H]2O
IC50 (A-431): > 3 nM
IC50 (A549): 0.9 nM

CSSc1cccc(C(=O)O[C@H]2C(=O)[C@@]3(C)[C@H]([C@H](OC(=O)c4ccccc4)[C@]4(O)C[C@H](OC(=O)[C@H](O)[C@H](C=C(C)C)NC(=O)OC(C)(C)C)C(C)=C2C4(C)C)[C@]2(OC(C)=O)CO[C@@H]2C[C@@H]3O)c1
IC50 (A-431): > 3 nM
IC50 (A549): > 3 nM

CSSc1cccc(C(=O)O[C@H]2[C@@H]3[C@]4(OC(C)=O)CO[C@@H]4C[C@H](O)[C@@]3(C)C(=O)[C@H](OC(C)=O)C3=C(C)[C@@H](OC(=O)[C@H](O)[C@H](C=C(C)C)NC(=O)OC(C)(C)C)C[C@]2(O)C3(C)C)c1
IC50 (A-431): > 3 nM
IC50 (A549): > 3 nM

CSSCC(=O)O[C@H]1C(=O)[C@@]2(C)[C@H]([C@H](OC(=O)c3ccccc3)[C@]3(O)C[C@H](OC(=O)[C@H](O)[C@H](C=C(C)C)NC(=O)OC(C)(C)C)C(C)=C1C3(C)C)[C@]1(OC(C)=O)CO[C@@H]1C[C@@H]2O
IC50 (A-431): 0.7 nM
IC50 (A549): 0.8 nM

CC(=O)O[C@H]1C(=O)[C@@]2(C)[C@H]([C@H](OC(=O)c3ccccc3)[C@]3(O)C[C@H](OC(=O)[C@H](O)[C@@H](NC(=O)c4ccccc4)c4ccccc4)C(C)=C1C3(C)C)[C@]1(OC(C)=O)CO[C@@H]1C[C@@H]2O [PACLITAXEL]
IC50 (NCI/ADR-RES): 299 nM

From ChEMBL document CHEMBL1135685, “Tumor-specific novel taxoid-monoclonal antibody conjugates” (J Med Chem, 2002)
